One assay has as its system MMP-2 CBD modules. Conditions: cited from earlier work.
Assay [1] addresses denatured type I collagen (gelatin), rat tail (rat, UniProt P02454 152-1207; P02466 86-1125). The assay can be described thus: SPR.
Assay [2] concerns gelatin (denatured type I collagen). The assay can be described thus: Surface plasmon resonance binding to immobilized gelatin. Details: species or system rat. Conditions: 1 µM analyte, Biacore buffer pH 7.4; compared to WT CBD. (SPR reads the build-up and loss of mass on a sensor chip optically.)
A further assay concerns native type I collagen. In words: Surface plasmon resonance binding to immobilized native type I collagen. Details: species or system rat. Conditions: 1 µM analyte, Biacore buffer pH 7.4; compared to WT CBD. The method, boiled down: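 Native non-pepsin-treated acid-soluble rat tail type I collagen in 10 mM sodium acetate, pH 4.5, was amine-coupled to EDC/NHS-activated CM5 chips at ~3000 RU, then ethanolamine-blocked; an uncoated flow cell served as control. Analytes at 1 µM in 10 mM HEPES, 150 mM NaCl, 0.005% P20, pH 7.4, flowed at 5 µl/min for 6 min. RU were averaged over 5 s before injection end. Chips were regenerated with 6 M guanidine-HCl, with WT CBD run at the start and end of each series.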

Usually Kd stands for the equilibrium constant for the complex coming apart. Lower therefore signals a tighter complex.

Sequence of denatured type I collagen (gelatin), rat tail (P02454 152-1207, chain 1 of 2): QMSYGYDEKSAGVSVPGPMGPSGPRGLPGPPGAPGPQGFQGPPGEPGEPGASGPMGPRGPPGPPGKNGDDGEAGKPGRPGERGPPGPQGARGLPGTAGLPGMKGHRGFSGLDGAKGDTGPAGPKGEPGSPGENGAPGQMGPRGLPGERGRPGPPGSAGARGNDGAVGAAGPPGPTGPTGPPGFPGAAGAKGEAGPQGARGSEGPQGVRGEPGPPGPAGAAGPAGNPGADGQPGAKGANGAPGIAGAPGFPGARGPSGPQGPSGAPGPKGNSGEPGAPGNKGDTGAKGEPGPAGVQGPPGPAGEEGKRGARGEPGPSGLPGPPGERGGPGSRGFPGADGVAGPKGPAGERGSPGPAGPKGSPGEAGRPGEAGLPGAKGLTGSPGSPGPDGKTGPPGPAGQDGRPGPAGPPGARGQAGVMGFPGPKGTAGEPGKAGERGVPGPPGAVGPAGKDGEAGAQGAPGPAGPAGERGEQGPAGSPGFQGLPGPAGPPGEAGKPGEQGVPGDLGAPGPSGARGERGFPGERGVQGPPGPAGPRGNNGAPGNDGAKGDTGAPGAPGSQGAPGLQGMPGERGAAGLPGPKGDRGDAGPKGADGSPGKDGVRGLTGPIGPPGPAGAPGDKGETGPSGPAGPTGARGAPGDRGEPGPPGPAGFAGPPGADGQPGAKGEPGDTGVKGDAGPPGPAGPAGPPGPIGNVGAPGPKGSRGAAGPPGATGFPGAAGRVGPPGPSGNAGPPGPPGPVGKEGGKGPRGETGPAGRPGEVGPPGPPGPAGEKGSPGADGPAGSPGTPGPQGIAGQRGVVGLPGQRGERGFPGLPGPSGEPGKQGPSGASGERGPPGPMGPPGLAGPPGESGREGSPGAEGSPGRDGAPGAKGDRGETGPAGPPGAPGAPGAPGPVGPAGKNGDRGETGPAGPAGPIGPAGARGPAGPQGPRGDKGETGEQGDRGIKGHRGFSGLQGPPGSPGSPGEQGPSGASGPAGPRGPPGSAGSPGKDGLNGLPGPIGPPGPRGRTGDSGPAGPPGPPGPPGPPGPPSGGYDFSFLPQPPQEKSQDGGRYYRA
Sequence of denatured type I collagen (gelatin), rat tail (P02466 86-1125, chain 2 of 2): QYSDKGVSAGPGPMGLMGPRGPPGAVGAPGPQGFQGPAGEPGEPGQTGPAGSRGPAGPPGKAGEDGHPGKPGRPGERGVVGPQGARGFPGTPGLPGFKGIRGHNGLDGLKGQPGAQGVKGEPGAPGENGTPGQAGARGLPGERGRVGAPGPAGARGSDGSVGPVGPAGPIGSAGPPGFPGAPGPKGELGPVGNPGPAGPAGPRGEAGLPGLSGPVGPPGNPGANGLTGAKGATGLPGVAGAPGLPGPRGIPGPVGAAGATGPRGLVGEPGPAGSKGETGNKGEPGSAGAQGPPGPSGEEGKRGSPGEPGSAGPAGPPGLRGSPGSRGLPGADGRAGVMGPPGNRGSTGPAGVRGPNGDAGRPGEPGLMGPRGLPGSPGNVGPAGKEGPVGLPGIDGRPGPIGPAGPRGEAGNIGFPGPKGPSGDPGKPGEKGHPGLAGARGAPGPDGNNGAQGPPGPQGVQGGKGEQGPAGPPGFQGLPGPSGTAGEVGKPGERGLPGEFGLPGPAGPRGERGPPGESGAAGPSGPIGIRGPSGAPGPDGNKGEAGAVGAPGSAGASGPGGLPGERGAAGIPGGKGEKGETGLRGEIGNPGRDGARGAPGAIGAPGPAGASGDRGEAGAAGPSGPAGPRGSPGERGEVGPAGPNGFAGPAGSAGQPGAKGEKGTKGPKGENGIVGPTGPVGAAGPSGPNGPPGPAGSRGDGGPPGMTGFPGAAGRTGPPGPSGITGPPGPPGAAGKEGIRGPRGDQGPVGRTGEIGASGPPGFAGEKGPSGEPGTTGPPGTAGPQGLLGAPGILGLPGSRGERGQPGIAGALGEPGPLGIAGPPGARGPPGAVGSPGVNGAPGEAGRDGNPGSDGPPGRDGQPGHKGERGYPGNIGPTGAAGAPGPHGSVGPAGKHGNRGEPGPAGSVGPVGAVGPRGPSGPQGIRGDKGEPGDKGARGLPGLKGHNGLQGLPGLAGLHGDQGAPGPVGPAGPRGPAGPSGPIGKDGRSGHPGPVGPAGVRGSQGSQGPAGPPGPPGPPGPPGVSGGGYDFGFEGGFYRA

As to (Pro-Pro-Gly)6, the “relative affinity of modules 1 and 2 versus module 3 for collagen-like peptide” value in the assay with MMP-2 CBD modules is “modules 1 and 2 have higher affinity”. For the same molecule, the “spectral perturbations of isolated CBD module 2” value in the assay on MMP-2 CBD modules (early NMR study) is “spectral perturbations of the surface-exposed aromatic residues Phe21, Tyr38, Trp40, Tyr47, Tyr53 and Phe55, as well as the neighboring Gly33-Gly37 segment”.

B1: Recombinant collagen binding domain (CBD) from human MMP-2, wildtype (domain or fragment)
chain: VVRVKYGNADGEYCKFPFLFNGKEYNSCTDTGRSDGFLWCSTTYNFEKDGKYGFCPHEALFTMGGNAEGQPCKFPFRFQGTSYDSCTTEGRTDGYRWCGTTEDYDRDKKYGFCPETAMSTVGGNSEGAPCVFPFTFLGNKYESCTSAGRSDGKMWCATTANYDDDRKWGFCPDQ
modifications: 15N (or 15N and 13C) labelled for NMR; biotinylated for the microwell assay
As for B1, in assay [1], binding was put at a Kd of 2900 nM.

B2: Y^329A: rCBD variant, single-point alanine substitution at Y^329, module 2 (protein)
chain: APSPIIKFPGDVAPKTDKELAVQYLNTFYGCPKESCNLFVLKDTLKKMQKFFGLPQTGDLDQNTIETMRKPRCGNPDVANYNFFPRKPKWDKNQITYRIIGYTPDLDPETVDDAFARAFQVWSDVTPLRFSRIHDGEADIMINFGRWEHGDGYPFDGKDGLLAHAFAPGTGVGGDSHFDDDELWTLGEGQVVRVKYGNADGEYCKFPFLFNGKEYNSCTDTGRSDGFLWCSTTYNFEKDGKYGFCPHEALFTMGGNAEGQPCKFPFRFQGTSYDSCTTEGRTDGYRWCGTTEDYDRDKKAGFCPETAMSTVGGNSEGAPCVFPFTFLGNKYESCTSAGRSDGKMWCATTANYDDDRKWGFCPDQGYSLFLVAAHEFGHAMGLEHSQDPGALMAPIYTYTKNFRLSQDDIKGIQELYGASPDIDLGTGPTPTLGPVTPEICKQDIVFDGIAQIRGEIFFFKDRFIWRTVTPRDKPMGPLLVATFWPELPEKIDAVYEAPQEEKAVFFAGNEYWIYSASTLERGYPKPLTSLGLPPDVQRVDAAFNWSKNKKTYIFAGDKFWRYNEVKKKMDPGFPKLIADAWNAIPDNLDAVVDLQGGGHSYFFKGAYYLKLENQSLKSVKFGSIKSDWLGC
modifications: biotinylated for the microwell assay; left off: His tag, end not stated, state not stated
Consider B2, for which, in assay [2], the “binding to gelatin / denatured type I collagen (SPR, RU)” value is reported as “strong reduction in binding”. Moreover, in the assay on native type I collagen, the “binding to native type I collagen (SPR, RU)” value is “strong reduction in binding”.

B3: W^374A: rCBD variant, single-point alanine substitution at W^374, module 3 (protein)
chain: APSPIIKFPGDVAPKTDKELAVQYLNTFYGCPKESCNLFVLKDTLKKMQKFFGLPQTGDLDQNTIETMRKPRCGNPDVANYNFFPRKPKWDKNQITYRIIGYTPDLDPETVDDAFARAFQVWSDVTPLRFSRIHDGEADIMINFGRWEHGDGYPFDGKDGLLAHAFAPGTGVGGDSHFDDDELWTLGEGQVVRVKYGNADGEYCKFPFLFNGKEYNSCTDTGRSDGFLWCSTTYNFEKDGKYGFCPHEALFTMGGNAEGQPCKFPFRFQGTSYDSCTTEGRTDGYRWCGTTEDYDRDKKYGFCPETAMSTVGGNSEGAPCVFPFTFLGNKYESCTSAGRSDGKMACATTANYDDDRKWGFCPDQGYSLFLVAAHEFGHAMGLEHSQDPGALMAPIYTYTKNFRLSQDDIKGIQELYGASPDIDLGTGPTPTLGPVTPEICKQDIVFDGIAQIRGEIFFFKDRFIWRTVTPRDKPMGPLLVATFWPELPEKIDAVYEAPQEEKAVFFAGNEYWIYSASTLERGYPKPLTSLGLPPDVQRVDAAFNWSKNKKTYIFAGDKFWRYNEVKKKMDPGFPKLIADAWNAIPDNLDAVVDLQGGGHSYFFKGAYYLKLENQSLKSVKFGSIKSDWLGC
modifications: biotinylated for the microwell assay; left off: His tag, end not stated, state not stated
For the molecule B3, the “binding to gelatin / denatured type I collagen (SPR, RU)” value in assay [2] is on record as “strong reduction in binding”. The “binding to native type I collagen (SPR, RU)” value in the assay on native type I collagen is “strong reduction in binding”.

B4: R^368A: rCBD variant, single-point alanine substitution at R^368, module 3 (protein)
chain: APSPIIKFPGDVAPKTDKELAVQYLNTFYGCPKESCNLFVLKDTLKKMQKFFGLPQTGDLDQNTIETMRKPRCGNPDVANYNFFPRKPKWDKNQITYRIIGYTPDLDPETVDDAFARAFQVWSDVTPLRFSRIHDGEADIMINFGRWEHGDGYPFDGKDGLLAHAFAPGTGVGGDSHFDDDELWTLGEGQVVRVKYGNADGEYCKFPFLFNGKEYNSCTDTGRSDGFLWCSTTYNFEKDGKYGFCPHEALFTMGGNAEGQPCKFPFRFQGTSYDSCTTEGRTDGYRWCGTTEDYDRDKKYGFCPETAMSTVGGNSEGAPCVFPFTFLGNKYESCTSAGASDGKMWCATTANYDDDRKWGFCPDQGYSLFLVAAHEFGHAMGLEHSQDPGALMAPIYTYTKNFRLSQDDIKGIQELYGASPDIDLGTGPTPTLGPVTPEICKQDIVFDGIAQIRGEIFFFKDRFIWRTVTPRDKPMGPLLVATFWPELPEKIDAVYEAPQEEKAVFFAGNEYWIYSASTLERGYPKPLTSLGLPPDVQRVDAAFNWSKNKKTYIFAGDKFWRYNEVKKKMDPGFPKLIADAWNAIPDNLDAVVDLQGGGHSYFFKGAYYLKLENQSLKSVKFGSIKSDWLGC
modifications: biotinylated for the microwell assay; left off: His tag, end not stated, state not stated
B4: in assay [2], the “binding to gelatin / denatured type I collagen (SPR, RU)” value was “strong reduction in binding”. In the assay on native type I collagen, the “binding to native type I collagen (SPR, RU)” value is “strong reduction in binding”.

B5: Y^381A: rCBD variant, single-point alanine substitution at Y^381, module 3 (protein)
chain: APSPIIKFPGDVAPKTDKELAVQYLNTFYGCPKESCNLFVLKDTLKKMQKFFGLPQTGDLDQNTIETMRKPRCGNPDVANYNFFPRKPKWDKNQITYRIIGYTPDLDPETVDDAFARAFQVWSDVTPLRFSRIHDGEADIMINFGRWEHGDGYPFDGKDGLLAHAFAPGTGVGGDSHFDDDELWTLGEGQVVRVKYGNADGEYCKFPFLFNGKEYNSCTDTGRSDGFLWCSTTYNFEKDGKYGFCPHEALFTMGGNAEGQPCKFPFRFQGTSYDSCTTEGRTDGYRWCGTTEDYDRDKKYGFCPETAMSTVGGNSEGAPCVFPFTFLGNKYESCTSAGRSDGKMWCATTANADDDRKWGFCPDQGYSLFLVAAHEFGHAMGLEHSQDPGALMAPIYTYTKNFRLSQDDIKGIQELYGASPDIDLGTGPTPTLGPVTPEICKQDIVFDGIAQIRGEIFFFKDRFIWRTVTPRDKPMGPLLVATFWPELPEKIDAVYEAPQEEKAVFFAGNEYWIYSASTLERGYPKPLTSLGLPPDVQRVDAAFNWSKNKKTYIFAGDKFWRYNEVKKKMDPGFPKLIADAWNAIPDNLDAVVDLQGGGHSYFFKGAYYLKLENQSLKSVKFGSIKSDWLGC
modifications: biotinylated for the microwell assay; left off: His tag, end not stated, state not stated
Take B5: the “binding to gelatin / denatured type I collagen (SPR, RU)” value in assay [2] is on record as “strong reduction in binding”. Besides, the “binding to native type I collagen (SPR, RU)” value with native type I collagen is recorded as “strong reduction in binding”.
